Sampled rows, rich in hits. Any-hit rate of the full collection: about 1.2%.
ASAP1 inh: ASAP1 ArfGAP inhibition. 0.19% of 360,000 active. ASAP1-stimulated ARF1 GTP hydrolysis, GDP FP detection. inhibition, % at 16.5 µM; in the data active = inhibition above about 25%;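 also: 0% = vehicle with enzyme and substrate and 100% = no enzyme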
proCasp3 act: procaspase-3 (human) activation; recombinant procaspase-3 D3A, Ac-DEVD-pNA absorbance 405 nm; activation, % at 8.5 µM; 0.11% of 330,000 active;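 active = activation above the mean of all tested compounds plus 3 SD, cut at about 21% in these data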;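 also: 0% = DMSO alone and 100% = DMSO wells spiked with extra 5 µM PC-3 D3A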
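Test system: Procaspase-3 D3A mutant; medium: Zinc-free HEPES/NaCl buffer with 0.01% Triton X-100 at pH 7.4; reagent: DEVD-pNA substrate; doses: one concentration, 8.5 µM nominal, 0.8% DMSO; times: 1 h preincubation plus 2 h reaction at 25 °C; signal: Epi-absorbance at 405 nm of released p-nitroaniline, 0 and 120 min; replicates: singlicate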
CR mimetic SO: caloric restriction mimetics inhibiting age-related superoxide in yeast. S. cerevisiae aged cells, superoxide DHE fluorescence; active compounds read low. superoxide response (% of plate mean), % at 10 µM. 0.18% of 330,000 active;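 active = superoxide response under a set limit, about three screen SD below normal, cut at about 65% in these data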;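 also: yeast aged for seven days with compound at 30 °C before DHE staining; 100% = average MFI of all compound-treated wells on the plate with controls excluded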
procasp7 counter: counter-screen for procaspase-3 activators: activators of human procaspase-7. 0.093% of 330,000 active. activation, % at 8.5 µM. recombinant procaspase-7, Ac-DEVD-pNA absorbance 405 nm; D23A/D198A/D206A triple mutant, cannot self-cleave; scale: DMSO 0, 5 µM enzyme 100. AID 463210;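 active = percent activation above the screen-wide mean plus 3 SD, cut at about 25% in these data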
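Assay system: Uncleavable procaspase-7 mutant enzyme; Input: 2 µM procaspase-7 mutant as dispensed; Also added: DEVD-pNA substrate; Medium: Zinc-free HEPES pH 7.4 with 300 mM NaCl, 0.01% Triton X-100; Timing: 1 h compound preincubation, 2 h substrate cleavage, 25 °C; Measured by: Epi-absorbance of released pNA at 405 nm, two timepoints.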
LANA-H2A inh: blocks KSHV LANA binding to histone H2A/H2B | Q9QR71 | cell-free LANA-H2A/H2B peptide, fluorescence polarization | inhibition, % (no concentration beside the values) | 0.6% of 320,000 active; in the data active = inhibition mostly above about 10%, no sharp cut-off; inactive = mostly below about 6.7%
Target sequence (Q9QR71 whole entry, looked up): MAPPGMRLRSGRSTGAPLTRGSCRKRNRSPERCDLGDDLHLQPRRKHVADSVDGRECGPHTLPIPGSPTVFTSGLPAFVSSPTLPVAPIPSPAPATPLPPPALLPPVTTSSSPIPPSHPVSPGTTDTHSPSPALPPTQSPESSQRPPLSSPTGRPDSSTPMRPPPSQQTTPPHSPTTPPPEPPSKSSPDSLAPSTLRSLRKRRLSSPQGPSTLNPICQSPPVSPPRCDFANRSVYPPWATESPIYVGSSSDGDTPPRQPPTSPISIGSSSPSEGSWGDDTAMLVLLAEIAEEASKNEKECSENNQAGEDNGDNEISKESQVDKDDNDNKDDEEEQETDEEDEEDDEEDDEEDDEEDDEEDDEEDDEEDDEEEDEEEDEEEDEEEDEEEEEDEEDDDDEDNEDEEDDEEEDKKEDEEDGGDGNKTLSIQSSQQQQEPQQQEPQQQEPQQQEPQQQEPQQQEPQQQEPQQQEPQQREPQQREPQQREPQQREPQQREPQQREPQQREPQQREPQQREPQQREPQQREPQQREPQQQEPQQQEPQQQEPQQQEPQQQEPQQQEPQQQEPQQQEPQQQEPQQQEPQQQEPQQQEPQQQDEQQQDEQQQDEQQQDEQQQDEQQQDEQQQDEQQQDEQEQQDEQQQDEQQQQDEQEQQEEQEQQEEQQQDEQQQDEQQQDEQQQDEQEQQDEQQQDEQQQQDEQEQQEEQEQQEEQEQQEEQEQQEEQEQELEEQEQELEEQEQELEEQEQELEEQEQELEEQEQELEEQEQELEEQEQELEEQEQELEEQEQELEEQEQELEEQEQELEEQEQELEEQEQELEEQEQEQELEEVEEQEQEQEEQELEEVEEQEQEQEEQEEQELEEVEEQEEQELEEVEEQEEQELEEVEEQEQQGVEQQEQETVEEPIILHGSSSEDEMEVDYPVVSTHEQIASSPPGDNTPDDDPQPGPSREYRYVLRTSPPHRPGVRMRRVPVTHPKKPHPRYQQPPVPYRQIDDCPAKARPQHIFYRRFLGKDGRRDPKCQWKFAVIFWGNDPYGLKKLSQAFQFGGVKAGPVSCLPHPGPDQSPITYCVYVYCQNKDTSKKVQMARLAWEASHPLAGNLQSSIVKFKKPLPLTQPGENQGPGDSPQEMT
ARFGAP1 inhibitor: inhibits rat ARF GTPase activating protein 1; Q62848; inhibition, % at 16.5 µM; Arfgap1-stimulated ARF1 GTP hydrolysis, GDP FP detection; 0.26% of 360,000 active;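 active = inhibition above a per-plate limit, mean inhibition of low control wells plus 3 SD, cut at about 25% in these data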;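 also: 0% = DMSO wells with enzyme and 100% = wells lacking Arfgap1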
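Replicates: Single well per compound | Assay system: Truncated rat Arfgap1 GAP domain | Control set: No-Arfgap1 wells (100%) versus DMSO full-reaction wells (0%) | Times: Enzyme reaction 120 min at 25 °C after 20 min preincubation | Reagent: Human ARF1(Δ1-17)-GTP substrate | Measured by: Tracer-displacement fluorescence polarization with EDTA stop, 620/688 nm | Measure: Percent inhibition of Arfgap1-stimulated GTP hydrolysis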
* = called active by the depositor; . = no result shown; + = active, no number; ! = a repeat was not active.

SMILES | ASAP1 inh | proCasp3 act | CR mimetic SO | procasp7 counter | LANA-H2A inh | ARFGAP1 inhibitor
CC(C)NC(=O)Cn1c(SCC(=O)N2CCCCCC2)nc2ccccc21 | -2.4 | 6.3 | 93.1 | 6.0 | 3.5 | -3.3
CCC(=O)N1CCC(C)(C(=O)NCc2ccc(F)cc2)C1 (stereo not drawn) | 2.7 | . | . | . | . | 0.4
Cc1ccc(Sc2ncccc2N)cc1 | 6.2 | -3.0 | 107.9 | 10.8 | 37.4* | 8.4
CCc1c(-c2ccccc2Br)ncn1CCc1ccccc1OC | -8.1 | . | . | . | . | -13.1
Cc1ccccc1OCC1CN(CN2CCOCC2)C(=O)O1 (stereo not drawn) | -4.8 | -2.9 | 102.3 | 2.8 | 23.5* | -2.0
COc1ccc2nc(N3C(=O)C(O)=C(C(=O)c4ccco4)C3c3ccc(OC)c(OC)c3)sc2c1 (stereo not drawn) | -3.1 | . | . | . | . | -2.4
O=C(Nc1ccc2c(c1)OCCO2)C1CC(c2ccccc2Cl)=NO1 (stereo not drawn) | 11.2 | -3.3 | 85.0 | -13.3 | 9.2* | -0.3
COc1cc(Cc2cnc(N)nc2N)cc(OC)c1OC | -0.7 | 3.8 | 94.9 | 6.9 | 16.3*! | 0.7
Cc1c(C(=O)N/N=C/c2ccccc2)sc(=S)n1C | -0.8 | 4.0 | 109.3 | 8.1 | 6.1 | 25.8*
O=c1c(C(c2ccccc2)c2c(O)sc3ccccc3c2=O)c(O)sc2ccccc12 | 0.3 | 5.2 | 89.6 | 3.6 | 11.1* | 1.1
COc1ccc(NC(=O)c2cccn(CC=C(C)C)c2=O)cc1 | -11.3 | -4.1 | 99.0 | 4.9 | 1.9 | 4.4
C[C@@H]1CN([C@H](C)CO)C(=O)c2cc(NC(=O)Nc3ccc(C(F)(F)F)cc3)ccc2O[C@H]1CN(C)S(=O)(=O)c1ccc(Cl)cc1 | 5.3 | 8.3 | 134.8 | 5.7 | + | 15.6
Cc1c(NC(=O)COc2c(F)c(F)c(F)c(F)c2F)c(=O)n(-c2ccccc2)n1C | -7.1 | 3.8 | 109.6 | -16.2 | 5.1 | 26.5*
COc1cc(C)nc(-c2csc(C)n2)n1 | 5.4 | -2.9 | 98.2 | 0.3 | 20.3* | 1.7
N/C(=N\OS(=O)(=O)c1ccccc1)c1ccncc1 | -0.3 | -7.0 | 112.3 | -0.8 | 5.7 | 0.0
COC(=O)c1cc2c(c3c4cc(OC)ccc4n(S(=O)(=O)c4ccc(F)cc4)c13)C(=O)N(C)C2 | -15.3 | . | . | . | . | 14.1
CCOc1ccc(C(=O)COC(=O)c2nn(CC)c(=O)c3ccccc23)cc1 | 17.1 | 3.7 | 97.9 | 3.9 | 12.8* | 21.8
CC(=O)N(Cc1ccccc1)c1nccs1 | -0.1 | . | . | . | . | 3.3
CCN1C(=O)S/C(=C/c2c(OCc3ccc(C(=O)O)cc3)ccc3ccccc23)C1=O | 4.9 | -12.5 | 105.6 | 5.5 | 118.5* | 5.7
CCOC(=O)Cc1csc(NC(=O)Nc2cccc(OC)c2)n1 | -1.5 | -3.1 | 59.4* | 3.9 | 1.5 | -13.7
COc1ccc(C2C=C(c3cccs3)Nc3nc(CCCO)nn32)cc1 (stereo not drawn) | . | -10.7 | 94.9 | -7.5 | 74.4* | .
COc1ccc(C(=O)N/N=C/c2c[nH]c3ccccc23)cc1 | 6.8 | 3.1 | 111.4 | 0.3 | 1.7 | 5.8
CN(Cc1c(C(=O)N2CCCCCCC2)nc2ccc(Cl)cn12)C1CCOC1 (stereo not drawn) | -0.1 | . | 106.2 | . | 19.4* | -11.3
CCc1cc(C(=O)N2CCCC(Nc3ccc(F)c(F)c3)C2)n(C)n1 (stereo not drawn) | -6.5 | -1.9 | 89.7 | 8.7 | -8.6 | -3.6
O=C(c1ccc(N2CCCC2=O)cc1)N1CCN(c2ccccc2Cl)CC1 | 1.6 | 6.2 | 44.5* | 2.5 | 1.1 | 7.1
Cc1ccc(N(C(C)C(=O)Nc2c(C)n(C)n(-c3ccccc3)c2=O)S(C)(=O)=O)cc1C (stereo not drawn) | 6.8 | 8.0 | 96.7 | 6.0 | -0.9 | 13.7
Cc1csc(NC(=O)CSc2nncs2)n1 | -9.7 | 0.5 | 95.3 | 5.3 | -0.8 | 6.3
CCCCc1cc(=O)oc2cc(OCC(=O)N3CCOCC3)ccc12 | -3.8 | 0.5 | 100.7 | -11.8 | 5.2 | -4.7
O=C(N[C@H](C(=O)N1CCC[C@H]1C(=O)NCCc1ccccc1Cl)c1ccccc1)c1ccco1 | -7.2 | . | . | . | . | -8.3

Screens as filed in PubChem.
